Experimental data as given in ChEMBL document CHEMBL1155887, “Structure-activity relationships of 2-aryl-1H-indole inhibitors of the NorA efflux pump in Staphylococcus aureus” (2008).
Converted amounts (≈) assume the structure as drawn. The source made the active and inactive calls. The calls are words filed in the database; no cut-off is given here.

Tests used:
Staphylococcus aureus [1] = experiment: Antibacterial activity against NorA knockout Staphylococcus aureus K1758 after 18 to 20 hrs by serial dilution method; format: functional
How it was run: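 Compound alone, without berberine: cells at 10^5 CFU/mL in broth, serial 2-fold dilutions of compound, 18–20 h at 37 °C, growth read at 600 nm. MIC is the lowest concentration giving complete growth inhibition. The testing limit was 1000 µM.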

Staphylococcus aureus [2] = experiment: Antibacterial activity against wild type Staphylococcus aureus 8325-4 after 18 to 20 hrs by serial dilution method; format: functional
How it was run: (§1)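 Compound alone, without berberine. Cells at 10^5 CFU/mL inoculated into broth and given serial 2-fold dilutions of compound. Incubated 18–20 h at 37 °C, with growth read as absorbance at 600 nm. MIC is the concentration completely inhibiting growth; testing limit 1000 µM.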

Staphylococcus aureus [3] = experiment: Antibacterial activity against Staphylococcus aureus K2378 overexpressing NorA after 18 to 20 hrs by serial dilution method; format: functional; how it was run: as §1
Escherichia coli [4] = experiment: Antibacterial activity against Escherichia coli O157:H7; format: functional
How it was run: (§2)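 Gram-negative and Gram-positive panel, MIC in µg/mL. Highest concentration tested was 200 µg/mL for E. coli O157:H7 and 100 µg/mL for Clostridium perfringens.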

Escherichia coli [5] = experiment: Antibacterial activity against Escherichia coli BW-25113; format: functional
How it was run: (§3)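 Panel of Gram-negative and Gram-positive non-Clostridium strains, compound alone: MIC in µg/mL, with 200 µg/mL the highest concentration tested.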

Escherichia coli [6] = experiment: Antibacterial activity against Escherichia coli UT189; format: functional; how it was run: as §3
Salmonella typhimurium = experiment: Antibacterial activity against Salmonella Typhimurium CS132; format: functional, Salmonella enterica subsp. enterica serovar Typhimurium; conditions: Salmonella enterica; how it was run: as §3
Pseudomonas aeruginosa [7] = experiment: Antibacterial activity against Pseudomonas aeruginosa PAO1; format: functional; how it was run: as §3
Pseudomonas aeruginosa [8] = experiment: Antibacterial activity against Pseudomonas aeruginosa PA14; format: functional; how it was run: as §3
Clostridioides difficile [9] = experiment: Antibacterial activity against Clostridium difficile VP110463; format: functional
How it was run: (§4)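 Clostridium difficile panel, compound alone: MIC in µg/mL, with 100 µg/mL the highest concentration tested.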

Clostridioides difficile [10] = experiment: Antibacterial activity against Clostridium difficile CD196; format: functional; how it was run: as §4
Clostridioides difficile [11] = experiment: Antibacterial activity against Clostridium difficile CD2001; format: functional; how it was run: as §4
Enterococcus faecalis [12] = experiment: Antibacterial activity against Enterococcus faecalis MMH594; format: functional; how it was run: as §3
Enterococcus faecalis [13] = experiment: Antibacterial activity against Enterococcus faecalis V583; format: functional; how it was run: as §3
Enterococcus faecalis [14] = experiment: Antibacterial activity against Enterococcus faecalis OG1RF; format: functional; how it was run: as §3
Clostridium perfringens = experiment: Antibacterial activity against Clostridium perfringens; format: functional; how it was run: as §2
[15] = molecular target: T1, Quinolone resistance protein NorA (Staphylococcus aureus) (UniProt P0A0J7); experiment: Inhibition of NorA efflux pump in NorA knockout Staphylococcus aureus K1758 assessed as drug level required for two fold potentiation of berberine MIC at 1.56 to 100 ug/mL after 20 hrs by serial dilution method
T1 sequence (whole entry): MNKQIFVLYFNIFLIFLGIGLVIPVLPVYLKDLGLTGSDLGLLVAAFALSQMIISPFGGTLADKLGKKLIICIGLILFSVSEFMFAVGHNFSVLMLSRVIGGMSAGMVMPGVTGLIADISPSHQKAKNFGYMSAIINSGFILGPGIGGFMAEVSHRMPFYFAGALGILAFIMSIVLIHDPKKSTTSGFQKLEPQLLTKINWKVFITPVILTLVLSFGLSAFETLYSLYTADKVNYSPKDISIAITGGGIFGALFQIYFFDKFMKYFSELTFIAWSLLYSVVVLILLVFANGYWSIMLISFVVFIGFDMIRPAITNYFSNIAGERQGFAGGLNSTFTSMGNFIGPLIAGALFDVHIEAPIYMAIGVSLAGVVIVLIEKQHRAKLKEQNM

[16] = molecular target: T1, Quinolone resistance protein NorA (Staphylococcus aureus); experiment: Inhibition of NorA efflux pump in wild type Staphylococcus aureus 8325-4 assessed as drug level required for two fold potentiation of berberine MIC at 1.56 to 100 ug/mL after 20 hrs by serial dilution method
How it was run: (§5)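 Checkerboard of serial 2-fold dilutions of berberine chloride against inhibitor, with inhibitor at 1.56–100 µg/mL. Berberine ranges were 12.5–100 µg/mL for 8325-4 and 200–800 µg/mL for K2378. Each agent was also diluted alone. Cells at 5 10^5 CFU/mL (final), 37 °C for 20 h, read at 600 nm; OD <0.05 counted as no growth. Inhibitor MIC is the lowest concentration lowering the berberine MIC at least 2-fold.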

[17] = molecular target: T1, Quinolone resistance protein NorA (Staphylococcus aureus); experiment: Inhibition of NorA efflux pump in Staphylococcus aureus K2378 overexpressing NorA assessed as drug level required for two fold potentiation of berberine MIC at 1.56 to 100 ug/mL after 20 hrs by serial dilution method; how it was run: as §5
[18] = molecular target: T1, Quinolone resistance protein NorA (Staphylococcus aureus); experiment: Inhibition of NorA efflux pump in wild type Staphylococcus aureus 8325-4 assessed as ratio of berberine MIC in presence to absence of inhibitor
[19] = molecular target: T1, Quinolone resistance protein NorA (Staphylococcus aureus); experiment: Inhibition of NorA efflux pump overexpressing Staphylococcus aureus 8325-4 K2378 assessed as ratio of berberine MIC in presence to absence of inhibitor
[20] = molecular target: T1, Quinolone resistance protein NorA (Staphylococcus aureus); experiment: Inhibition of NorA efflux pump overexpressed Staphylococcus aureus K2361 assessed as increase in antibacterial activity of berberine at 0.8 ug/mL
[21] = molecular target: T1, Quinolone resistance protein NorA (Staphylococcus aureus); experiment: Inhibition of NorA efflux pump overexpressed Staphylococcus aureus K2361 assessed as increase in antibacterial activity of berberine at 3 ug/mL
[22] = molecular target: T1, Quinolone resistance protein NorA (Staphylococcus aureus); experiment: Inhibition of NorA efflux pump overexpressed in Staphylococcus aureus 1199B assessed as increase in susceptibility to ciprofloxacin at 1.5 ug/mL by serial broth microdilution method

Row | Compound | MIC (Staphylococcus aureus [1]) | MIC (Staphylococcus aureus [2]) | MIC [16] | MIC [17] | Activity [15] | also measured
1 | OCc1ccc2[nH]c(-c3ccccc3)cc2c1 | 14 µM (≈ 3.13 µg/mL) | 28 µM (≈ 6.25 µg/mL) |  |  |  | MIC (Staphylococcus aureus [3]): 28 µM (≈ 6.25 µg/mL); MIC (Escherichia coli [4]): > 200 µg/mL; MIC (Escherichia coli [5]): > 200 µg/mL; MIC (Escherichia coli [6]): > 200 µg/mL; MIC (Salmonella typhimurium): > 200 µg/mL; MIC (Pseudomonas aeruginosa [7]): > 200 µg/mL; MIC (Pseudomonas aeruginosa [8]): > 200 µg/mL; MIC (Clostridioides difficile [9]): > 100 µg/mL; MIC (Clostridioides difficile [10]): > 100 µg/mL; MIC (Clostridioides difficile [11]): > 100 µg/mL; MIC (Enterococcus faecalis [12]): > 200 µg/mL; MIC (Enterococcus faecalis [13]): > 200 µg/mL; MIC (Enterococcus faecalis [14]): > 200 µg/mL; MIC (Clostridium perfringens): > 100 µg/mL
2 | COC(=O)c1cccc(-c2cc3cc([N+](=O)[O-])ccc3[nH]2)c1 | > 1000 µM | > 1000 µM | 1 µM | 1 µM |  | MIC [15]: 0.51 µM
3 | CCCOS(=O)(=O)c1ccc2[nH]c(-c3ccccc3)cc2c1 | 79.3 µM (≈ 25 µg/mL) | 79.3 µM (≈ 25 µg/mL) |  |  |  | MIC (Staphylococcus aureus [3]): 79.3 µM (≈ 25 µg/mL)
4 | COC(=O)c1ccccc1-c1cc2cc([N+](=O)[O-])ccc2[nH]1 | > 1000 µM | > 1000 µM | 34 µM | inactive | inactive | 
5 | O=[N+]([O-])c1ccc2[nH]c(-c3cccc(CO)c3)cc2c1 | > 1000 µM | > 1000 µM | 5 µM | 9 µM |  | MIC [15]: 9 µM
6 | O=S(=O)(O)c1ccc2[nH]c(-c3ccccc3)cc2c1 | > 1000 µM | > 1000 µM |  |  | inactive | Activity [16]: inactive; Activity [17]: inactive
7 | c1ccc(-c2cc3ccccc3[nH]2)cc1 [2-PHENYL-1H-INDOLE] | > 1000 µM | > 1000 µM | 65 µM | 259 µM | inactive | Ratio [18]: 4; Ratio [19]: 4
8 | COc1ccc2cc3[n+](cc2c1OC)CCc1cc2c(cc1-3)OCO2 [BERBERINE CHLORIDE] | 67 µM | 269 µM |  |  |  | MIC (Staphylococcus aureus [3]): 2150 µM
9 | COC(=O)c1ccccc1-c1cc2ccccc2[nH]1 | > 1000 µM | > 1000 µM | 20 µM | 20 µM | inactive | 
10 | COC(=O)c1cccc(-c2cc3ccccc3[nH]2)c1 | > 1000 µM | > 1000 µM | 5 µM | 10 µM |  | MIC [15]: 40 µM
11 | N#Cc1ccc2[nH]c(-c3ccccc3)cc2c1 | > 1000 µM | > 1000 µM | 3.6 µM | 7.1 µM | inactive | Ratio [18]: 2; Ratio [19]: 2
12 | COC(=O)c1ccc(-c2cc3cc([N+](=O)[O-])ccc3[nH]2)cc1 | > 1000 µM | > 1000 µM | 17 µM | inactive | inactive | 
13 | O=[N+]([O-])c1ccc2[nH]c(-c3cc(OCc4ccccc4)ccc3CO)cc2c1 |  |  |  |  |  | fold change (FC) [20]: > 15
14 | O=[N+]([O-])c1ccc2[nH]c(-c3ccccc3CO)cc2c1 | > 1000 µM | > 1000 µM | 47 µM | 47 µM |  | MIC [15]: 24 µM
15 | OCc1ccc(-c2cc3ccccc3[nH]2)cc1 | > 1000 µM | > 1000 µM | 22 µM | 45 µM | inactive | 
16 | O=[N+]([O-])c1ccc2[nH]c(-c3ccc(CO)cc3)cc2c1 | > 1000 µM | > 1000 µM | 2 µM | 2 µM |  | MIC [15]: 5 µM
17 | COS(=O)(=O)c1ccc2[nH]c(-c3ccccc3)cc2c1 | 174 µM (≈ 50 µg/mL) | 174 µM (≈ 50 µg/mL) |  |  |  | MIC (Staphylococcus aureus [3]): 174 µM (≈ 50 µg/mL)
18 | O=[N+]([O-])c1ccc2[nH]c(-c3ccccc3)cc2c1 | > 1000 µM | > 1000 µM | 1.3 µM | 1.3 µM |  | Activity [21]: Active; MIC [15]: 0.63 µM; Ratio [18]: 2; Ratio [19]: 2; fold change (FC) [22]: 4
19 | COC(=O)c1ccc2[nH]c(-c3ccccc3)cc2c1 | > 1000 µM | > 1000 µM |  |  | inactive | Activity [16]: inactive; Activity [17]: inactive
20 | COC(=O)c1ccc(-c2cc3ccccc3[nH]2)cc1 | > 1000 µM | > 1000 µM | 20 µM | 40 µM | inactive | 
21 | OCc1cccc(-c2cc3ccccc3[nH]2)c1 | > 1000 µM | > 1000 µM | 45 µM | 45 µM | inactive | 
22 | OCc1ccccc1-c1cc2ccccc2[nH]1 | > 1000 µM | > 1000 µM | 45 µM | 45 µM | inactive | 
23 | NS(=O)(=O)c1ccc2[nH]c(-c3ccccc3)cc2c1 | > 1000 µM | > 1000 µM |  |  | inactive | Activity [16]: inactive; Activity [17]: inactive
24 | O=C(O)c1ccc2[nH]c(-c3ccccc3)cc2c1 | > 1000 µM | > 1000 µM |  |  | inactive | Activity [16]: inactive; Activity [17]: inactive
